Reference: ChEMBL document CHEMBL1177801, “Structure-based design and synthesis of pyrrole derivatives as MEK inhibitors” (Bioorg Med Chem Lett, 2010)
Calls of active or inactive are those of the source. The calls are words filed in the database; no cut-off is given here.

Key:
[1] = test system: COLO 205; assay: Cytotoxicity against human COLO205 cells expressing b-Raf V600E mutant after 72 hrs by MTS assay; type: functional, cell-based; conditions: COLO 205, 72 h
Procedure, shortened: (§1)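 Human BRAF(V600E) line seeded at 3000–10,000 cells per 96 well, allowed 16 h at 37 °C in humidified 5% CO2. Then exposed 72 h to an eleven-point compound dilution in duplicate. NADH measured by MTS tetrazolium conversion, read at OD 490 nm. EC50 taken from compound concentration vs total NADH.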

[2] = Half life in rat liver microsomes; type: ADME, Microsome
[3] = Half life in human liver microsomes; type: ADME, Microsome
[4] = target: Dual specificity mitogen-activated protein kinase kinase 1 (Homo sapiens, UniProt Q02750); assay: Inhibition of MEK1 by cascade assay method
Dual specificity mitogen-activated protein kinase kinase 1, sequence (Q02750 whole entry): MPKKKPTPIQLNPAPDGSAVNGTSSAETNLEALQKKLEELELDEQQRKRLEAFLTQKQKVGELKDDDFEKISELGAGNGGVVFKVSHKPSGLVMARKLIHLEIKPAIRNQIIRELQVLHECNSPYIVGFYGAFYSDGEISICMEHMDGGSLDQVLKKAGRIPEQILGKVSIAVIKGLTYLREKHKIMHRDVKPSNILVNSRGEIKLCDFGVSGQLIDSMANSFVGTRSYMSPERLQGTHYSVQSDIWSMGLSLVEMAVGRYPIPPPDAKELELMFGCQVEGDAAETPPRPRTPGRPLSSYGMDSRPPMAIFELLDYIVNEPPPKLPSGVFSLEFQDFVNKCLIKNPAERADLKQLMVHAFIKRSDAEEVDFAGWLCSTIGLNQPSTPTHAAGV
Procedure, shortened: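 Cascade format, compounds serially diluted in DMSO, then in 50 mM HEPES pH 7.3, 10 mM NaCl, 10 mM MgCl2, 0.01% Brij35, 1 mM DTT. Reaction started with 1 nM MEK1 and 400 µM ATP (also run at 10 µM). Product read by IMAP fluorescence polarization. IC50 fitted with standard models.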

[5] = Oral bioavailability in rat at 5 mg/kg; type: ADME, organism-based; conditions: in vivo
[6] = test system: A-375; assay: Cytotoxicity against human A375 cells expressing b-Raf V600E mutant after 72 hrs by MTS assay; type: functional, cell-based; conditions: A-375, 72 h; procedure, shortened: as §1
[7] = Volume of distribution at steady state in rat at 1 mg/kg, iv and 5 mg/kg, po; type: ADME, organism-based; conditions: in vivo, read-out: Vdss
[8] = Mean residence time in rat at 5 mg/kg, po; type: ADME, organism-based; parameters: dose 5 mg/kg, route oral; conditions: in vivo
[9] = Mean residence time in rat at 1 mg/kg, iv; type: ADME, organism-based; parameters: dose 1 mg/kg, route intravenous; conditions: in vivo
[10] = target: Tyrosine-protein kinase SYK (Homo sapiens) (UniProt P43405); assay: Inhibition of Syk at 10 uM
[11] = target: Serine/threonine-protein kinase PLK3 (Homo sapiens) (UniProt Q9H4B4); assay: Inhibition of PLK3 at 10 uM
[12] = target: Insulin receptor (Homo sapiens) (UniProt P06213); assay: Inhibition of insulin receptor at 10 uM
Insulin receptor (Homo sapiens), sequence (P06213 28-758 limits assumed): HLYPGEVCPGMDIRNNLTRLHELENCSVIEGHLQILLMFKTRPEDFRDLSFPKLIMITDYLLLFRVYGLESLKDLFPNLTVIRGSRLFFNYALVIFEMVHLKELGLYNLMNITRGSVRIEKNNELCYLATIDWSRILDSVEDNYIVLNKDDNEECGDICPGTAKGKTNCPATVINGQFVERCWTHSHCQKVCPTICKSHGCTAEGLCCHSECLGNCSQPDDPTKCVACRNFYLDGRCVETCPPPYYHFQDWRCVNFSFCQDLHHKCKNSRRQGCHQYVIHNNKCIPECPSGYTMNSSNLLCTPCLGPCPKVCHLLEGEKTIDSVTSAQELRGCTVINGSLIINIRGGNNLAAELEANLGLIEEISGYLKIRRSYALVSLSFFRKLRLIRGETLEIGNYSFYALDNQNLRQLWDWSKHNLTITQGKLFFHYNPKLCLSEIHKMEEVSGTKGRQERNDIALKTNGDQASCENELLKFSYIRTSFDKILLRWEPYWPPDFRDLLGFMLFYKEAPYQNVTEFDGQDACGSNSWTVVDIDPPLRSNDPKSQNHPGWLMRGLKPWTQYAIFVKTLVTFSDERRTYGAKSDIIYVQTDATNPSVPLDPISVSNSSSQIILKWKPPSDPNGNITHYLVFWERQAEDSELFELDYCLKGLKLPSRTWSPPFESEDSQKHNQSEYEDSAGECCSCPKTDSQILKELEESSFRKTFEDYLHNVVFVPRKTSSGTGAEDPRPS
Insulin receptor (Homo sapiens), sequence (P06213 763-1382 limits assumed): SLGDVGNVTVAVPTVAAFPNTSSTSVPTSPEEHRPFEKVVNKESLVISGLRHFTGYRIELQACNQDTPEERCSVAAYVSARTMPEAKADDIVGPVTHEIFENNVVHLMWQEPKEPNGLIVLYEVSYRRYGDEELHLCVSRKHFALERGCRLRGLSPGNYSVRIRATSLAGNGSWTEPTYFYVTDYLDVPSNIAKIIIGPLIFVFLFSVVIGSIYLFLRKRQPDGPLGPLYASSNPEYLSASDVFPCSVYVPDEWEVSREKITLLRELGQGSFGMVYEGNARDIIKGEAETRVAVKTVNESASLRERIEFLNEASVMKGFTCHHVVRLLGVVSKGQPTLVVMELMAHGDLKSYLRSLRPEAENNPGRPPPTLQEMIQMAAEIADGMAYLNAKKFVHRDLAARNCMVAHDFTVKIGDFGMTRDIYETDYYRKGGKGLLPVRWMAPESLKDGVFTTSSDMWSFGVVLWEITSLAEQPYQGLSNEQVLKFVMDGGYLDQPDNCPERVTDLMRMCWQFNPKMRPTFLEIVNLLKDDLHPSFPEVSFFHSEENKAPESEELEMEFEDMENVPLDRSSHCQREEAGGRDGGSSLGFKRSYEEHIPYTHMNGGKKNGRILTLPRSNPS

[13] = target: Mitogen-activated protein kinase 14 (Homo sapiens) (UniProt Q16539); assay: Inhibition of P38alpha at 10 uM
[14] = target: Proto-oncogene tyrosine-protein kinase Src (Homo sapiens) (UniProt P12931); assay: Inhibition of c-SRC at 10 uM
Proto-oncogene tyrosine-protein kinase Src (Homo sapiens), sequence (P12931 2-536 limits assumed): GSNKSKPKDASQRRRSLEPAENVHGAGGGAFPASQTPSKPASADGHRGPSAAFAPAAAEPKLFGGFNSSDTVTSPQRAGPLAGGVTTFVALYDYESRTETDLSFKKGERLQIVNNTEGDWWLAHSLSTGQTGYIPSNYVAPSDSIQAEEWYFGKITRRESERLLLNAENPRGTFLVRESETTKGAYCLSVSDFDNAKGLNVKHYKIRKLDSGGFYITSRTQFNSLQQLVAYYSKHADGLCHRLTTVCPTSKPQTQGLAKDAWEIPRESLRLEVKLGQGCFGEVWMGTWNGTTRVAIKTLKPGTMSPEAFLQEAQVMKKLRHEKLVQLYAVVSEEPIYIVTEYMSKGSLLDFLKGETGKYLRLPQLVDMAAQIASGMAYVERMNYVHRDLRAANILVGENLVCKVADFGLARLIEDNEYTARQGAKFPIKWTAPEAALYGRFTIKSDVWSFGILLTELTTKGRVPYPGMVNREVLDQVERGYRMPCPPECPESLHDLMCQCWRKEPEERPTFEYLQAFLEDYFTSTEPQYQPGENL

[15] = target: 3-phosphoinositide-dependent protein kinase 1 (PDPK1) (Homo sapiens) (UniProt O15530); assay: Inhibition of PDK1 at 10 uM
[16] = target: Platelet-derived growth factor receptor beta (Homo sapiens) (UniProt P09619); assay: Inhibition of PDGFRbeta at 10 uM
Platelet-derived growth factor receptor beta (Homo sapiens), sequence (P09619 whole entry): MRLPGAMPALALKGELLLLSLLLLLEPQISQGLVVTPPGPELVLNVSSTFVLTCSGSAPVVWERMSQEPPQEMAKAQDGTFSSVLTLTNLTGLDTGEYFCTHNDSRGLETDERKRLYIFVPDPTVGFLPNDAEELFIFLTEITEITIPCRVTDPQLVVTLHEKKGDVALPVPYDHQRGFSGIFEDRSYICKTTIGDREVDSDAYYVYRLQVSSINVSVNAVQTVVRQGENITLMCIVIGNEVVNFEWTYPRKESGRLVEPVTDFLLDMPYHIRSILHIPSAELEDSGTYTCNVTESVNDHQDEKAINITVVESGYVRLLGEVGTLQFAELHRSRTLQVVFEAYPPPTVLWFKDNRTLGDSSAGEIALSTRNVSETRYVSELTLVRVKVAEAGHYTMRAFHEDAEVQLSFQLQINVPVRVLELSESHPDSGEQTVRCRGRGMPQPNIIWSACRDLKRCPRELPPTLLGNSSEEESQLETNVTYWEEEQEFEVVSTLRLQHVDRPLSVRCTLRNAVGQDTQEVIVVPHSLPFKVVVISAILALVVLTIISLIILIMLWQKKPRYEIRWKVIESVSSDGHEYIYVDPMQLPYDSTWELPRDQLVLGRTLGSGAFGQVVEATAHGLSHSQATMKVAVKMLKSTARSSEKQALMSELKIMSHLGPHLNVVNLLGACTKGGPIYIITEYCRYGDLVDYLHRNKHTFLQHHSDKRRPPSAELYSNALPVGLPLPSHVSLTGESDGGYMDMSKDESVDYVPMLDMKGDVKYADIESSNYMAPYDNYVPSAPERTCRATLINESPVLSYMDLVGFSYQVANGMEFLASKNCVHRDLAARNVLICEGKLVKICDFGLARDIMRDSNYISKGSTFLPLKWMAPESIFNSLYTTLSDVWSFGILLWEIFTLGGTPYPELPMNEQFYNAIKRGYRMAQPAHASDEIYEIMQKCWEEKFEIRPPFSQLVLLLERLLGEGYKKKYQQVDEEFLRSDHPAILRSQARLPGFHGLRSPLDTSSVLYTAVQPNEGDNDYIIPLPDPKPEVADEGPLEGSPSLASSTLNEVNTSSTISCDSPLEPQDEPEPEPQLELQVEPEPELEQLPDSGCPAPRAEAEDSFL

[17] = target: Calcium/calmodulin-dependent protein kinase type 1D (Homo sapiens) (UniProt Q8IU85); assay: Inhibition of CamK1delta at 10 uM
[18] = target: Tyrosine-protein kinase ABL1 (Homo sapiens) (UniProt P00519); assay: Inhibition of Abl1 at 10 uM
[19] = target: Cyclin-dependent kinase 2/cyclin A (Homo sapiens) (UniProt P24941+P20248+P78396); assay: Inhibition of CDK2/cyclinA at 10 uM; type: protein-complex assay
[20] = target: Angiopoietin-1 receptor (Homo sapiens) (UniProt Q02763); assay: Inhibition of Tie2 at 10 uM
[21] = target: Protein kinase C alpha type (Homo sapiens) (UniProt P17252); assay: Inhibition of PKCalpha at 10 uM
[22] = target: Hepatocyte growth factor receptor (Homo sapiens) (UniProt P08581); assay: Inhibition of c-Met at 10 uM
[23] = target: T1, Tyrosine-protein kinase JAK3 (Homo sapiens) (UniProt P52333); assay: Inhibition of JAK3 at 10 uM
T1 sequence (whole entry): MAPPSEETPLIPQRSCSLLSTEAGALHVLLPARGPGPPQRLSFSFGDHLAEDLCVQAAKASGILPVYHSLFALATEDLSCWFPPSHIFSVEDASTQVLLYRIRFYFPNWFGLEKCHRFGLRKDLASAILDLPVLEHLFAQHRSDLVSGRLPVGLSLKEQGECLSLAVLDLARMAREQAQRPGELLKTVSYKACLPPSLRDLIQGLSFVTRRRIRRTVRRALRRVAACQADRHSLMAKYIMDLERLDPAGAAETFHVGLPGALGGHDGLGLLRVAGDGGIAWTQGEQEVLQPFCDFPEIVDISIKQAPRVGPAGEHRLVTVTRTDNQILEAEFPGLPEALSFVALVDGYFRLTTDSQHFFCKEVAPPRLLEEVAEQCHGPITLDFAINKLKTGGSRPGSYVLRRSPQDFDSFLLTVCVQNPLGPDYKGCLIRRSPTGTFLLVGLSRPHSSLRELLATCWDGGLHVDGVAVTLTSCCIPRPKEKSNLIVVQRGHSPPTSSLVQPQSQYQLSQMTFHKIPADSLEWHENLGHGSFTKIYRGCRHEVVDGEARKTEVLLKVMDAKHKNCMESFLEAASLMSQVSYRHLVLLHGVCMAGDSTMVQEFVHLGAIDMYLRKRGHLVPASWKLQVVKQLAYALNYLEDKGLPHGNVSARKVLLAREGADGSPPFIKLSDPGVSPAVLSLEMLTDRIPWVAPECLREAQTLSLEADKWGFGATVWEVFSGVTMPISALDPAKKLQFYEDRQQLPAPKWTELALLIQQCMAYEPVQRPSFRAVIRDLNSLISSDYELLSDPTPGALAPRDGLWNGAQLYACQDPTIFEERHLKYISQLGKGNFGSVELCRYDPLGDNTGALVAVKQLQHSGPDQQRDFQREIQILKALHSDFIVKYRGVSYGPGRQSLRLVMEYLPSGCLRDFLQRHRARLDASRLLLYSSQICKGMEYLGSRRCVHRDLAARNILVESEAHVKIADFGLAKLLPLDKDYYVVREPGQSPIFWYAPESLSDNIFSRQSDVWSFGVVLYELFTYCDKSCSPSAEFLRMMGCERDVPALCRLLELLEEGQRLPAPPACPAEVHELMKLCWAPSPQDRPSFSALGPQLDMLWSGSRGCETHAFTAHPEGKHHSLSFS

[24] = target: RAF proto-oncogene serine/threonine-protein kinase (Homo sapiens) (UniProt P04049); assay: Inhibition of c-RAF at 10 uM
RAF proto-oncogene serine/threonine-protein kinase (Homo sapiens), sequence (P04049 whole entry): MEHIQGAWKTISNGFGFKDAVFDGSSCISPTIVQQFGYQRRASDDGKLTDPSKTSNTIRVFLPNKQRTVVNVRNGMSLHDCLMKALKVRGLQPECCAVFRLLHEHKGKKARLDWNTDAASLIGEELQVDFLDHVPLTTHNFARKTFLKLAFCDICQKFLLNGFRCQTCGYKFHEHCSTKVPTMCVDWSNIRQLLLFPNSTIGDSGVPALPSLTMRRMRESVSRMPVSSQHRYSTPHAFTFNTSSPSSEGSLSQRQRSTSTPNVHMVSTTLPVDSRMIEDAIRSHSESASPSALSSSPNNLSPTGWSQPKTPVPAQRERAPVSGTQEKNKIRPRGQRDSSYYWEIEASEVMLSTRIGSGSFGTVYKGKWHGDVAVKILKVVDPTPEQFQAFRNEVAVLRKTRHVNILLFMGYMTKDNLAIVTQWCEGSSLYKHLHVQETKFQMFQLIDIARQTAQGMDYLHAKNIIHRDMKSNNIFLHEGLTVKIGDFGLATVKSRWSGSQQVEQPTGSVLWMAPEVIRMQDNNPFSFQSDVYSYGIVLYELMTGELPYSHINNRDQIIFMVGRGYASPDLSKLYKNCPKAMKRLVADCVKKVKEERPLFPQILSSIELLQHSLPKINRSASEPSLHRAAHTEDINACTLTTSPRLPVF

[25] = target: RAC-gamma serine/threonine-protein kinase (Homo sapiens) (UniProt Q9Y243); assay: Inhibition of AKT3 at 10 uM
[26] = target: Epidermal growth factor receptor (Homo sapiens) (UniProt P00533); assay: Inhibition of EGFR at 10 uM
[27] = target: Glycogen synthase kinase-3 beta (Homo sapiens) (UniProt P49841); assay: Inhibition of GSK3-beta at 10 uM
[28] = Clearance in rat at 1 mg/kg, iv and 5 mg/kg, po; type: ADME, organism-based; conditions: in vivo

| Compound | EC50 [1] [µM] | half-life [2] [min] | half-life [3] [min] | IC50 [4] [µM] | EC50 [6] [µM] | also measured |
| --- | --- | --- | --- | --- | --- | --- |
| CC(=O)n1cc(C(=O)NOCCO)c(Nc2ccc(I)cc2F)c1C | 10 | 2 | 8 | 0.02 |  |  |
| CC(=O)c1cc(C(=O)NOCCO)c(Nc2ccc(I)cc2F)n1C | 0.012 | 14 | 36 |  | 0.014 | bioavailability [5]: 46%; Vd [7]: 2.9 L/kg; MRT [8]: 384 min; MRT [9]: 55.8 min |
| CC(=O)c1c(Cl)c(C(=O)NOC[C@@H](O)CO)c(Nc2ccc(I)cc2F)n1C | 0.018 | 30 | 38 | 0.013 | 0.029 |  |
| CC(=O)c1c(F)c(C(=O)NOC[C@H](O)CO)c(Nc2ccc(I)cc2F)n1C | 0.045 | 28 | 107 | 0.029 | 0.072 |  |
| CC(=O)c1cc(C(=O)N2CC[C@@H](O)C2)c(Nc2ccc(I)cc2F)n1C | 0.084 | 9 | 14 | 0.013 | 0.127 | inhibition [10]: inactive; inhibition [11]: inactive; inhibition [12]: inactive; inhibition [13]: inactive; inhibition [14]: inactive; inhibition [15]: inactive; inhibition [16]: inactive; inhibition [17]: inactive; inhibition [18]: inactive; inhibition [19]: inactive; inhibition [20]: inactive; inhibition [21]: inactive; inhibition [22]: inactive; inhibition [23]: inactive; inhibition [24]: inactive; inhibition [25]: inactive; inhibition [26]: inactive; inhibition [27]: inactive |
| CC(=O)c1c(Cl)c(C(=O)NOC[C@H](O)CO)c(Nc2ccc(I)cc2F)n1C | 0.023 | 23 | 52 | 0.032 | 0.046 | bioavailability [5]: 40%; clearance [28]: 0.426 L/h/kg; Vd [7]: 0.361 L/kg; MRT [8]: 246 min; MRT [9]: 51 min |
| CC(=O)n1cc(Nc2ccc(I)cc2F)c(C(=O)NOCCO)c1 | 3.1 | 6 | 3 | 0.011 |  |  |
| CC(=O)c1cc(C(=O)NOCCCO)c(Nc2ccc(I)cc2F)n1C | 0.104 | 13 | 43 | 0.046 | 0.176 |  |
| CC(=O)c1c(Cl)c(C(=O)NOCCO)c(Nc2ccc(I)cc2F)n1C | 0.007 | 6 | 7 | 0.018 | 0.028 |  |
| CC(=O)c1cc(C(=O)N2CC(O)C2)c(Nc2ccc(I)cc2F)n1C | 0.032 | 13 | 15 | 0.03 | 0.097 | inhibition [10]: inactive; inhibition [11]: inactive; inhibition [12]: inactive; inhibition [13]: inactive; inhibition [14]: inactive; inhibition [15]: inactive; inhibition [16]: inactive; inhibition [17]: inactive; inhibition [18]: inactive; inhibition [19]: inactive; inhibition [20]: inactive; inhibition [21]: inactive; inhibition [22]: inactive; inhibition [23]: inactive; inhibition [24]: inactive; inhibition [25]: inactive; inhibition [26]: inactive; inhibition [27]: inactive |
| CC(=O)c1cc(C(=O)NOC[C@H](O)CO)c(Nc2ccc(I)cc2F)n1C | 0.033 | 29 | > 200 | 0.02 | 0.036 | bioavailability [5]: 19%; clearance [28]: 2.88 L/h/kg; Vd [7]: 2.1 L/kg; MRT [8]: 444 min; MRT [9]: 43.2 min |
| CC(=O)n1cc(Nc2ccc(I)cc2F)c(C(=O)O)c1 | > 50 | 20 | 29 | 0.22 |  |  |
| CC(=O)c1cc(C(=O)NCCCO)c(Nc2ccc(I)cc2F)n1C | 0.128 | 10 | 95 | 0.09 | 0.313 |  |
| CC(=O)c1cc(C(=O)N2CC(N)C2)c(Nc2ccc(I)cc2F)n1C | 0.037 | 64 | 55 | 0.007 | 0.039 | inhibition [10]: inactive; inhibition [11]: inactive; inhibition [12]: inactive; inhibition [13]: inactive; inhibition [14]: inactive; inhibition [15]: inactive; inhibition [16]: inactive; inhibition [17]: inactive; inhibition [18]: inactive; inhibition [19]: inactive; inhibition [20]: inactive; inhibition [21]: inactive; inhibition [22]: inactive; inhibition [23]: inactive; inhibition [24]: inactive; inhibition [25]: inactive; inhibition [26]: inactive; inhibition [27]: inactive |
| CC(=O)n1cc(C(=O)O)c(Nc2ccc(I)cc2F)c1C | 21 | 21 | 29 | 0.072 |  |  |
| CC(=O)c1cc(C(=O)NOC[C@@H](O)CO)c(Nc2ccc(I)cc2F)n1C | 0.011 | 68 | 150 | 0.011 | 0.017 |  |
| CC(=O)c1cc(C(=O)NOC(CO)CO)c(Nc2ccc(I)cc2F)n1C | 0.02 | 16 | 90 | 0.019 | 0.033 |  |
| CC(=O)c1cc(C(=O)O)c(Nc2ccc(I)cc2F)n1C | 7.1 | 7 | 123 | 0.042 | 2.65 |  |
| CC(=O)c1c(F)c(C(=O)NOC[C@@H](O)CO)c(Nc2ccc(I)cc2F)n1C | 0.058 | 49 | 115 | 0.019 | 0.048 |  |
